Screening results (PubChem BioAssay)
FAS TE block – blocks the thioesterase domain of human fatty acid synthase. actives 0.67% (n = 360,000). inhibition, % at 15 µM. recombinant FAS-TE, OMFH fluorogenic substrate, fluorescence endpoint;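 active = compounds whose normalised, plate-corrected inhibition of enzyme fluorescence in the single-dose primary screen is 50% or more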;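 note: 0% = DMSO with enzyme and 100% = substrate without enzyme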
Target sequence (P49327 whole entry, looked up, the tested form may be a part): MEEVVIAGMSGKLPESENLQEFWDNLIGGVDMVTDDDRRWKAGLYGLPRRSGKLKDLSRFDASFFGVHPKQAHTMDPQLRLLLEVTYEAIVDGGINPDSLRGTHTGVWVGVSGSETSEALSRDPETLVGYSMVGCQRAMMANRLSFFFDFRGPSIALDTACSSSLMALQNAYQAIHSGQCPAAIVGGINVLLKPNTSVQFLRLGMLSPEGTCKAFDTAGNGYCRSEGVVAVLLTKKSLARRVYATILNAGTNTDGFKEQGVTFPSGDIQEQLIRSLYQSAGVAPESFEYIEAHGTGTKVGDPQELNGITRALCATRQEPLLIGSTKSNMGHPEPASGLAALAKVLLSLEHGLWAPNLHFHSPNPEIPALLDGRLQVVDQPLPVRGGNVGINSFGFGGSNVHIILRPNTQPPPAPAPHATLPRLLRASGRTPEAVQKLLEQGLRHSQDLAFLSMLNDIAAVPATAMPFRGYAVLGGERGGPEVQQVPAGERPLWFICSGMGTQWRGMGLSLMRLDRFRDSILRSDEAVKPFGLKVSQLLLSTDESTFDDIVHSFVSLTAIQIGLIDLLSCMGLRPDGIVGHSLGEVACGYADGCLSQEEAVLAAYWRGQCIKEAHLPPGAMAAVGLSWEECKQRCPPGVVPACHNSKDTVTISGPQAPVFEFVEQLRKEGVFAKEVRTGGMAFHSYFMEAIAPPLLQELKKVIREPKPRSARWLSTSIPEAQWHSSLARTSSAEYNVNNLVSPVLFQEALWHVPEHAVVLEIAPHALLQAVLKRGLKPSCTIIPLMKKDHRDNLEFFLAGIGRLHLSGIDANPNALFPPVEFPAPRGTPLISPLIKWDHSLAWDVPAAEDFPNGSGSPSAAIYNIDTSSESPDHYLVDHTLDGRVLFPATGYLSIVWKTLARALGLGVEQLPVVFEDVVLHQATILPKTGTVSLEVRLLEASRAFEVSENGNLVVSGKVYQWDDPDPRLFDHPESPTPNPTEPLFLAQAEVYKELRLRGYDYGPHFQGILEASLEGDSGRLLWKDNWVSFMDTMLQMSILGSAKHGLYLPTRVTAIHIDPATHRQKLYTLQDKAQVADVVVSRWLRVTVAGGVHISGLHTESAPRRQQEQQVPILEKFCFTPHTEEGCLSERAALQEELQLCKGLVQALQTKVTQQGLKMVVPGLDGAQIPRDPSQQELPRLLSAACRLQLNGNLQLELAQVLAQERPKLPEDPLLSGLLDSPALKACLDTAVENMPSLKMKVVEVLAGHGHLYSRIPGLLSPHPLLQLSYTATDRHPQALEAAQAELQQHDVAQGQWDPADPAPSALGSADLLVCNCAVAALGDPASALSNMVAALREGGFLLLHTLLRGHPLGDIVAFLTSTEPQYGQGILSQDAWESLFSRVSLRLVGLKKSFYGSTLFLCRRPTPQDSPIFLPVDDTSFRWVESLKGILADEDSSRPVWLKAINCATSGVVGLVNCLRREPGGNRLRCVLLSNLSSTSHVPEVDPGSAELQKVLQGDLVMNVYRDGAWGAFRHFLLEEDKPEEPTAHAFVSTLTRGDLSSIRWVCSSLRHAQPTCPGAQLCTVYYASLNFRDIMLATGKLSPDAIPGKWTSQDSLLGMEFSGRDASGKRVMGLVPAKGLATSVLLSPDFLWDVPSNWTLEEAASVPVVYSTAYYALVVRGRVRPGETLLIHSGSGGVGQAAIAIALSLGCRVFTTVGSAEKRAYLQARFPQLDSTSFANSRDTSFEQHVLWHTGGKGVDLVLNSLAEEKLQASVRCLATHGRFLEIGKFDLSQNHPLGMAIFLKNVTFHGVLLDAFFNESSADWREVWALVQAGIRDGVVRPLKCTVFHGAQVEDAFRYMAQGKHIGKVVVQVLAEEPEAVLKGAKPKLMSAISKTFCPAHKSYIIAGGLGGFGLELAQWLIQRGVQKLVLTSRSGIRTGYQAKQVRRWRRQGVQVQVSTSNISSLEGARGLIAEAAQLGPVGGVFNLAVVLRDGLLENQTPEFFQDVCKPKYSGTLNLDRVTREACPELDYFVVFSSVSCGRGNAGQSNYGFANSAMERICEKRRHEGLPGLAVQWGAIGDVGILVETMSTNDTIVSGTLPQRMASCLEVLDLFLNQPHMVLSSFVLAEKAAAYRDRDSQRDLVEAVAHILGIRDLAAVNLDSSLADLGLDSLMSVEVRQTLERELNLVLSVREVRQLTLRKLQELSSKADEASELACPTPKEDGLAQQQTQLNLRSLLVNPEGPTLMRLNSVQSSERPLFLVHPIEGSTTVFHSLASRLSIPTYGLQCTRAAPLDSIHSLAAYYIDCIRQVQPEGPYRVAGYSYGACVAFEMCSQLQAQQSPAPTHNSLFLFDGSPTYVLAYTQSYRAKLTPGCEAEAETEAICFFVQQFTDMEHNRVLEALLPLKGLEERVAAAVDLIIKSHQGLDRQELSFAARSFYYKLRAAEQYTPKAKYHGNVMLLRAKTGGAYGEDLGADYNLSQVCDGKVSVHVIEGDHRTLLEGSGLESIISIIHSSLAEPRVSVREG
Arr AP2 block – human beta-arrestin and AP2 interaction inhibition. AID 504490. FITC-arrestin peptide / GST-AP2 beads, flow cytometry; AP2 beta2 appendage carries R879A mutation. inhibition, % at 10 µM. actives 0.31% (n = 340,000);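 active = inhibition above a set limit, near 3 SD of compounds lacking own fluorescence, cut at about 54% in these data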;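 note: plate controls were DMSO wells for no effect and 5 µM unlabelled arrestin peptide for full effect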
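System: GST-AP2 R879A glutathione beads | Also added: FITC-arrestin peptide, 50 nM | Times: 12 min plus 1 h, RT | Signal: Bead flow cytometry, FITC channel | Buffer or medium: PBS with 0.05% Tween 20 and 0.1% BSA | Read-out basis: Percent drop in bead-associated FITC signal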
NRP1-CendR mod – NRP-1/CendR interaction modulation | AID 602438 | FAM-RPARPAR peptide binding to NRP-1, fluorescence polarization | inhibition, % at 25 µM | actives 0.85% (n = 360,000);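 active = inhibition or corrected inhibition above about 18%, plus a signal ratio from 0.5 to 1.5, limit read from the data, passing the limit was not always enough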
CaV13 ICDI inh – Disruptors of the CACNA1D IQ motif to Ca2+-dependent inactivation inhibitor domain association, primary screening, Förster resonance energy transfer in intact living … | AID 743397 | inhibition, % at 12.3 µM | HEK cells, CFP/YFP FRET ICDI-IQ, plate reader, 10 min; percent FRET-ratio fall versus neutral wells | actives 0.098% (n = 340,000);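 active = mean replicate inhibition of at least 30% and at least 1% of replicates passing that level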;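 note: 0% = median of the neutral control wells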
ADAM17 inh – inhibitors of human ADAM17; inhibition, % at 6.95 µM; recombinant ADAM17, EDANS/DABCYL FRET peptide cleavage; P78536; actives 0.83% (n = 370,000);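 active = inhibition above the mean of compounds lying between control limits plus 3 SD, set per campaign, cut at about 8.5% in these data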;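 note: 0% = DMSO-only wells as the low control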
ADAM10 inh – ADAM10 inhibition, QFRET primary screen; actives 0.62% (n = 370,000); recombinant ADAM10, EDANS/DABCYL FRET peptide cleavage, 3 h; inhibition, % at 7 µM; AID 720582; O14672;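 active = inhibition above a per-campaign cutoff equal to the mean of compounds falling between control-based bounds plus 3 SD, cut at about 20% in these data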;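 note: 0% = DMSO wells while the 100% control is not disclosed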
FAS-TE inh conf – confirmation of human fatty acid synthase thioesterase inhibitors. shares compounds with FAS TE block. recombinant FAS-TE, OMFH fluorogenic substrate, fluorescence. inhibition, % at 15 µM. actives 45% (n = 2,300). AID 624325;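 active = compounds inhibiting the enzyme by at least 50% at 15 µM in any one of the replicates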;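 note: 0% = enzyme with DMSO only and 100% = wells lacking enzyme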
* hit, by the source's call; i = inactive; / = not tested or not shown. A selection: hits, their analogues and other compounds. The true share with any hit is near 2.9%.

SMILES | FAS TE block | Arr AP2 block | NRP1-CendR mod | CaV13 ICDI inh | ADAM17 inh | ADAM10 inh | FAS-TE inh conf
Cc1ccc(-c2nnc(Nc3ccc4c(c3)OCO4)c3ccccc23)cc1S(=O)(=O)NC(C)C | 51* | 2 | 28* | -4 | 3 | -2 | 15
O=C1NC(Cc2ccccc2)c2nc3ccc(F)cc3c(=O)n2-c2cc3ccccc3cc21 (centres undefined) | 80* | / | -6 | -5 | 1 | 5 | 29
Cc1cc(C)cc(N(CC(=O)N2CCn3c2nc2ccccc23)S(=O)(=O)c2c(C)noc2C)c1 | 65* | 19 | -12 | 18 | -3 | 8 | 28
CC(C)(C)c1ccc(C(=O)NCCC(=O)NCc2ccc(F)cc2)cc1 | 1 | / | -3 | -11 | -6 | -9 | /
C=CCN1[C@@H](CC(C)C)COc2cccc(N3CCSCC3)c2S1(=O)=O | / | / | / | / | 0 | 4 | /
O=C(COC(=O)c1cc([N+](=O)[O-])ccc1N1CCOCC1)NC1CCCCC1 | 92* | -6 | 0 | -4 | 2 | -1 | 91*
COc1ccc(NC(=O)CSc2nnc(CNC(=O)c3ccco3)n2-c2ccccc2OC)cc1 | -4 | 8 | 5 | -5 | -3 | 0 | /
COc1ccccc1N1C(=O)c2cccnc2C1=O | -7 | 2 | 0 | -5 | -1 | 4 | /
COc1ccc(N(CC(=O)N/N=C/c2ccc(OC3CSC3)cc2)S(=O)(=O)c2ccccc2)cc1 | 50* | 3 | 15 | -5 | -1 | -2 | 6
O=[N+]([O-])c1ccc(/C=N/Nc2nc(N3CCOCC3)nc(N3CCOCC3)n2)cc1 | 50* | 37 | 8 | / | / | / | 23
O=C(O)COc1ccc2oc3c(c2c1)CCCC3 | -9 | 7 | -7 | -5 | 1 | 13 | /
O=c1nc(SCc2c(F)cccc2Cl)nc(-c2ccc(Cl)cc2)[nH]1 | 57* | -11 | -11 | -5 | 1 | 1 | 17
CC(C)c1cccc(-c2csc(C(O)c3ccc(F)cc3)n2)c1 (centres undefined) | 20 | / | -1 | -8 | 7 | 6 | /
COc1ccc(CN2CC(=O)N3[C@H]4c5ccc(OC)cc5OC[C@@H]4[C@H](c4ccccc4)[C@]3(C)C2=O)cc1 | 66* | -1 | 17 | -10 | 3 | 12 | 18
CCS(=O)(=O)c1ccc2oc(Nc3ccc(C(C)C)cc3)nc2c1 | 52* | 5 | 1 | -5 | 3 | 8 | 47*
CC(=O)c1ccc(N2CCN(S(=O)(=O)c3ccc(-c4cnc(C5CC5)o4)cc3)CC2)cc1 | 57* | 14 | -3 | / | / | / | 43*
Cc1noc(C)c1C(=O)N1CCC2(CC1)Oc1ccc(F)cc1C(=O)C21CC(c2ccc(Cl)cc2)=NO1 (centres undefined) | 94* | 0 | 20 | -7 | 6 | 12 | 22
[N-]=[N+]=NC(c1ccccc1)C(NC(=O)c1cc(C(F)(F)F)cc(C(F)(F)F)c1)c1ccccc1 (centres undefined) | 16 | / | 9 | -5 | -4 | -9 | /
Cc1cccc2cc(CN(CCN3CCOCC3)C(=O)Nc3ccccc3F)c(=O)[nH]c12 | -4 | -8 | -4 | -4 | -7 | -15 | /
O=C(NCCN1CCOCC1)C(=O)NCC1OCCN1S(=O)(=O)c1ccc(Cl)cc1 (centres undefined) | -8 | / | 2 | -13 | 0 | -4 | /
CCOC1=C2[C@@H](CN(S(=O)(=O)c3ccc(C)cc3)[C@H]2c2ccccc2F)[C@H]2C(=O)N(C3CCCCC3)C(=O)[C@H]2C1 | 72* | / | 23 | -6 | -3 | -7 | 23
CCc1ccc(C2(O)CC(C(F)(F)F)=NN2C(=O)Cc2ccc([N+](=O)[O-])cc2)cc1 (centres undefined) | 52* | -1 | -2 | -4 | -1 | 4 | 18
COc1cc(CN(C2CCCCC2C)S(=O)(=O)c2ccc(S(=O)(=O)NC3CC3)cc2)cc(OC)c1OC (centres undefined) | 17 | 36 | 3 | -4 | 3 | 11 | /
O=C(NCc1ccccc1)C(c1ccc(-c2ccccc2)cc1)n1c(=O)c(-c2ccco2)nc2ccccc21 (centres undefined) | / | / | -71 | -8 | -11 | -29 | /
O=C1c2ccccc2[C@@H]2C[C@@H](O)[C@H](Nc3cccc(Cl)n3)CCN12 | -5 | -10 | 4 | -8 | 3 | -22 | /
SMILES | FAS TE block | Arr AP2 block | NRP1-CendR mod | CaV13 ICDI inh | ADAM17 inh | ADAM10 inh | FAS-TE inh conf
COc1ccc(NC(=O)C(=O)N/N=C/c2cc(C)n(-c3cccc(Cl)c3Cl)c2C)c(OC)c1 | 63* | 31 | -10 | -5 | -2 | -2 | 5
Cc1ccc(S[C@@H](CCN2CC[C@H](C)CCC2=O)c2ccccc2)cc1 | 24 | / | 3 | -5 | -3 | -2 | /
C[C@@H]1CN([C@H](C)CO)C(=O)c2cccc(NC(=O)NC3CCCCC3)c2O[C@@H]1CN(C)C(=O)Nc1ccc(C(F)(F)F)cc1 | 77* | -4 | -1 | / | / | / | 70*
CCCC1CCC2(CCCN2CCOC(=O)Nc2ccc(F)cc2)CC1 (centres undefined) | / | / | / | / | -4 | -3 | /
Cc1cc(C)c(C)c(S(=O)(=O)ON2C(=O)c3ccccc3C2=O)c1C | 90* | 10 | -9 | -8 | -47 | -131 | 95*
COc1ccc(CNC(=O)[C@H](C)NC(=O)C2CCN(C(=O)[C@H](CCSC)NC(=O)OC(C)(C)C)CC2)cc1 | -2 | 14 | 4 | / | 1 | -3 | /
O=C(Nc1cccs1)OC1CC2CC1[C@H]1CCCCN1C2 (some centres undefined) | / | / | / | / | 1 | 2 | /
O=C(Cn1cc(C(=O)C2CC2)c2ccccc21)NCC1CCCO1 (centres undefined) | -6 | -8 | 1 | -5 | 1 | 2 | /
CCN(CC)CCN1CCN(c2cncc(-c3ccc4ccccc4c3)n2)CC1 | -5 | / | -2 | -6 | -24 | -107 | /
O=C1OCCN1C(=O)[C@H]1[C@H](c2ccc(Cl)cc2)C(c2cccc(Cl)c2)=NN1c1ccccc1 | 94* | -6 | -9 | / | / | / | 7
C[C@H]1CN([C@@H](C)CO)C(=O)CCCn2nncc2CO[C@H]1CN(C)S(=O)(=O)c1ccc(C#N)cc1 | -8 | / | 12 | -3 | 2 | 2 | /
CCCN(CCC)Cc1cc(=O)oc2cc(C)cc(C)c12 | 20 | / | 6 | -9 | 0 | 1 | /
O=c1cc(-c2ccccc2Cl)oc2c(NS(=O)(=O)c3ccccc3C(F)(F)F)ccc(O)c12 | 36 | 26 | -4 | -7 | 7 | 13 | /
COC(=O)[C@@]12C[C@@H](CC(=O)NCC34CC5CC(CC(C5)C3)C4)C(=O)N(CCc3ccc(OC)c(OC)c3)C1=CCC(C)(C)C2 | / | / | -5 | -4 | 7 | 10 | /
